The results in this text go back to PubChem BioAssay.

Active and inactive are the calls of the source.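 How the source made its calls, unless noted: active means GFP response above 150% of the DMSO level; inconclusive means fewer than 70 events counted for a yeast strain; inactive means the rest.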

The nature of assay [1]: hit retest on RPL19A-GFP reporter strain – cell-based, S. cerevisiae, flow cytometry, cherry picks, mother/daughter gates, confirmation (AID 2270;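 active means GFP response below 50% of the DMSO control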). The conditions noted are these: 3 h, at 10 µM, stronger effect = lower value, 100 = same GFP as DMSO wells. On the technique in general: In flow cytometry, cells or beads pass a laser one at a time.
Assay [2] in a line: yeast TOR pathway reporter LAP4-GFP change – cell-based, cherry picks, flow cytometry, mother/daughter gates, confirmation (AID 2271;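 active means GFP response above 150% of the DMSO control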;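 further: ratio of sample to DMSO plate mean so 100% equals DMSO level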). The conditions noted are these: S. cerevisiae LAP4-GFP strain, 3 h, at 10 µM, stronger effect = higher value, 100 means same as DMSO control. The essentials:
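Measured by: GFP by flow cytometry. Test system: GFP-fusion yeast strain. Input: yeast cells seeded at OD600 of 0.2. Timing: 30 °C, 3 h compound incubation, rotating. Buffer or medium: synthetic complete medium for yeast. Benchmarks: DMSO-only negative wells, rapamycin 400 ng/mL positive wells. Compound: 10 µM single dose.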

Assay [3] is described as follows: TOR pathway reporter MEP2-GFP, retest of hits – S. cerevisiae, flow cytometry GFP, cherry picks, confirmation (AID 2272;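 active means GFP response above 150% of the DMSO control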;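 further: ratio of well signal to plate DMSO mean so 100% equals DMSO level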). The conditions noted are these: S. cerevisiae MEP2-GFP strain, 3 h, at 10 µM, stronger effect = higher value.
Assay [4] in a line: yeast AGP1-GFP fluorescence change, single-dose – cell-based, flow cytometry, S. cerevisiae, cherry picks, confirmation (AID 2273).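 Further: median GFP channel fluorescence over the whole cell population gate.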 The conditions noted are these: S. cerevisiae AGP1-GFP strain, 3 h, at 10 µM.
The nature of assay [5]: TOR pathway CIT2 reporter hit retest – S. cerevisiae, GFP fusion, cherry picks, mother/daughter gates, confirmation (AID 2274). The note with it: S. cerevisiae CIT2-GFP strain, flow cytometry, 3 h, at 10 µM, stronger effect = higher value.
Setting [6] is: measured here: daughter cell gate.
Setting [7] is: measured here: mother cell gate.
[8] abbreviates: measured here: daughter cell gate response.
The mark [9] stands for this setting: measured here: mother cell gate response.

With `CN(C)c1ccc(N=Cc2nc(-c3ccccc3)oc2OC(=O)c2ccccc2)cc1`, the GFP response vs DMSO is 98.6% (inactive) in assay [1], 100% in assay [1] (setting [6]), 98.5% in assay [1] (setting [7]) and 115% (inactive) in assay [3]. The GFP response relative to DMSO was 105% (inactive) in assay [2], 103% in assay [2] (setting [8]) and 105% in assay [2] (setting [9]). In addition, the GFP response, % of DMSO in assay [4] is 111% (inactive); in assay [5], 107% (inactive); in assay [5] (setting [6]), 103%; in assay [5] (setting [7]) it was 107%.

As for `Cc1nn(Cc2ccc(Cl)cc2)c(=O)n1N(C)c1ncc(C(F)(F)F)cc1Cl`, the GFP response vs DMSO is 96% (inactive) in assay [1], 98.1% in assay [1] (setting [6]), 97.2% in assay [1] (setting [7]) and 96.2% (inactive) in assay [3]. Also, the GFP response relative to DMSO in assay [2] is 96.7% (inactive); in assay [2] (setting [8]), 97.6%; in assay [2] (setting [9]) it was 95.1%. Moreover, the GFP response, % of DMSO in assay [4] was 95.4% (inactive); in assay [5], 99.7% (inactive); in assay [5] (setting [6]), 101%; in assay [5] (setting [7]) it was 98.5%.

As for `Cc1ccc(S(=O)(=O)NCC23C=CC(O2)C2C(=O)N(c4ccccc4)C(=O)C23)cc1` (stereo not drawn), the GFP response vs DMSO in assay [1] was 98.4% (inactive); in assay [1] (setting [6]), 98.9%; in assay [1] (setting [7]) it was 98.7%; in assay [3], 102% (inactive). Besides, the GFP response relative to DMSO is 96.7% (inactive) in assay [2], 97.6% in assay [2] (setting [8]) and 97.2% in assay [2] (setting [9]). Moreover, the GFP response, % of DMSO in assay [4] is 99.9% (inactive); in assay [5], 105% (inactive); in assay [5] (setting [6]), 105%; in assay [5] (setting [7]) it was 104%.

Consider `CCc1c2ccccc2nn1-c1ccccc1C(=O)C(C)=O`, for which the GFP response vs DMSO is 95.8% (inactive) in assay [1], 97.3% in assay [1] (setting [6]), 94% in assay [1] (setting [7]) and 103% (inactive) in assay [3]. The GFP response relative to DMSO in assay [2] was 102% (inactive); in assay [2] (setting [8]) it was 101%; in assay [2] (setting [9]) it was 102%. Also, the GFP response, % of DMSO in assay [4] was 100% (inactive); in assay [5], 98.6% (inactive); in assay [5] (setting [6]), 99.3%; in assay [5] (setting [7]), 98.2%.

As to `CCc1nnc(NC(=O)CSc2nnc(C3CCCCC3)n2-c2cccc(Cl)c2)s1`, the GFP response vs DMSO in assay [1] is 98.2% (inactive); in assay [1] (setting [6]), 98.5%; in assay [1] (setting [7]), 98.6%; in assay [3] it was 102% (inactive). Besides, the GFP response relative to DMSO in assay [2] is 100% (inactive); in assay [2] (setting [8]), 99.3%; in assay [2] (setting [9]) it was 99.5%. Also, the GFP response, % of DMSO in assay [4] was 101% (inactive); in assay [5], 101% (inactive); in assay [5] (setting [6]), 102%; in assay [5] (setting [7]), 100%.

On to `Cc1c(Br)c(O)c(Br)c2sc(=O)oc12`, for which the GFP response vs DMSO in assay [1] is 96.2% (inactive); in assay [1] (setting [6]) it was 101%; in assay [1] (setting [7]), 94.2%; in assay [3], 105% (inactive). The GFP response relative to DMSO is 125% (inactive) in assay [2], 123% in assay [2] (setting [8]) and 129% in assay [2] (setting [9]). Further, the GFP response, % of DMSO in assay [4] was 101% (inactive); in assay [5], 97.3% (inactive); in assay [5] (setting [6]), 101%; in assay [5] (setting [7]) it was 94.4%.

For the compound `Cc1cccc(NC(=O)/C(C#N)=C/c2ccccc2Cl)n1`, the GFP response vs DMSO was 91.2% (inactive) in assay [1], 91% in assay [1] (setting [6]), 86.6% in assay [1] (setting [7]) and 153% (inactive) in assay [3]. The GFP response relative to DMSO in assay [2] was 147% (inactive); in assay [2] (setting [8]) it was 133%; in assay [2] (setting [9]), 145%. For the same compound, the GFP response, % of DMSO in assay [4] was 109% (inactive); in assay [5] it was 112% (inactive); in assay [5] (setting [6]), 117%; in assay [5] (setting [7]) it was 103%.

On to `O=C(NNC(=O)C1CCCCC1)C(=O)NC1CCCCC1`, for which the GFP response vs DMSO in assay [1] is 99.1% (inactive); in assay [1] (setting [6]), 99.8%; in assay [1] (setting [7]), 99.3%; in assay [3], 112% (inactive). For the same compound, the GFP response relative to DMSO in assay [2] was 98.8% (inactive); in assay [2] (setting [8]), 97.9%; in assay [2] (setting [9]), 97.5%. Also, the GFP response, % of DMSO in assay [4] was 104% (inactive); in assay [5] it was 104% (inactive); in assay [5] (setting [6]), 102%; in assay [5] (setting [7]), 104%.

As to `CCOc1cc(-c2nc3cc(C)ccn3c2NCC2CCCO2)ccc1O` (stereo not drawn), the GFP response vs DMSO in assay [1] was 103% (inactive); in assay [1] (setting [6]) it was 105%; in assay [1] (setting [7]) it was 101%; in assay [3], 103% (inactive). In addition, the GFP response relative to DMSO is 88.2% (inactive) in assay [2], 91.3% in assay [2] (setting [8]) and 87.3% in assay [2] (setting [9]). Moreover, the GFP response, % of DMSO in assay [4] is 97.9% (inactive); in assay [5], 104% (inactive); in assay [5] (setting [6]) it was 108%; in assay [5] (setting [7]), 104%.

As to `Cc1ccccc1C(=O)Nc1ccccc1`, the GFP response vs DMSO in assay [1] is 96.4% (inactive); in assay [1] (setting [6]) it was 94.9%; in assay [1] (setting [7]), 97.4%; in assay [3], 96.2% (inactive). The GFP response relative to DMSO is 96.7% (inactive) in assay [2], 97.6% in assay [2] (setting [8]) and 97.2% in assay [2] (setting [9]). Besides, the GFP response, % of DMSO was 100% (inactive) in assay [4], 101% (inactive) in assay [5], 103% in assay [5] (setting [6]) and 102% in assay [5] (setting [7]).

Turning to `Cc1cccc(OCCCSc2nc3ccc(C)cc3[nH]2)c1`, the GFP response vs DMSO in assay [1] is 92% (inactive); in assay [1] (setting [6]) it was 89.2%; in assay [1] (setting [7]), 92.2%; in assay [3] it was 94.7% (inactive). In addition, the GFP response relative to DMSO in assay [2] was 124% (inactive); in assay [2] (setting [8]) it was 115%; in assay [2] (setting [9]), 127%. For the same compound, the GFP response, % of DMSO in assay [4] was 91.6% (inactive); in assay [5] it was 79.9% (inactive); in assay [5] (setting [6]), 77.5%; in assay [5] (setting [7]) it was 82.1%.

For the compound `O=C(N/N=C/c1ccc(-c2ccc(Br)cc2)o1)c1ccc2c(c1)OCO2`, the GFP response vs DMSO was 102% (inactive) in assay [1], 98.6% in assay [1] (setting [6]), 101% in assay [1] (setting [7]) and 103% (inactive) in assay [3]. The figures for the GFP response relative to DMSO in assay [2], in assay [2] (setting [8]) and in assay [2] (setting [9]) were 99.5% (inactive), 95.9% and 98.4%, respectively. Besides, the GFP response, % of DMSO in assay [4] was 98.8% (inactive); in assay [5], 102% (inactive); in assay [5] (setting [6]), 99.2%; in assay [5] (setting [7]), 98.1%.

`COc1ccc(COC(=O)c2n[nH]c3ccccc23)cc1F`: the GFP response vs DMSO was 98.4% (inactive) in assay [1], 96.7% in assay [1] (setting [6]), 98.2% in assay [1] (setting [7]) and 102% (inactive) in assay [3]. Further, the GFP response relative to DMSO in assay [2] was 97.4% (inactive); in assay [2] (setting [8]), 98.7%; in assay [2] (setting [9]), 99.3%. Moreover, the GFP response, % of DMSO in assay [4] was 95% (inactive); in assay [5] it was 106% (inactive); in assay [5] (setting [6]) it was 108%; in assay [5] (setting [7]) it was 104%.
